Drawing on ChEMBL document CHEMBL1133978, “Potent peptide alpha-ketohydroxamate inhibitors of recombinant human calpain I” (Bioorg Med Chem Lett, 2001), this text covers IC50 and inhibition for 11 molecules.

Assay [1] deals with MOLT-4. The assay is described as follows: Inhibition of cell permeability by measuring the spectrin breakdown product in intact MOLT-4 cells. The following applies: Homo sapiens. In kind it is functional, cell-based. The procedure, abridged: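 Intact MOLT-4 cells (human leukemia T-cell line) had calpain activated with ionomycin. Cell permeability was read as inhibition of the spectrin breakdown product. Potency is reported as IC50.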

The subject of assay [2] is MOLT-4. Put plainly: Compound was tested for inhibition of cell permeability by measuring the spectrin breakdown product in intact MOLT-4 cells at 1 uM. As to conditions: Homo sapiens. In kind it is functional. The procedure, abridged:
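In intact MOLT-4 human leukemia T cells, calpain was activated by ionomycin. Spectrin breakdown product was measured, and inhibition is given as percent at a single 1 μM test concentration.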

What is called IC50 is the concentration at which inhibition is half-maximal. A higher IC50 goes with weaker potency. The molecule `CC(C)C[C@H](NC(=O)OCc1ccccc1)C(=O)N[C@@H](Cc1ccccc1)C(=O)C(=O)NOCc1ccccc1` returned an IC50 with MOLT-4 [1] of 600 nM. Same read-out and setting: for `CCONC(=O)C(=O)[C@H](Cc1ccccc1)NC(=O)[C@H](CC(C)C)NC(=O)OCc1ccccc1` the value was 1100 nM; for `CC(C)C[C@H](NC(=O)OCc1ccccc1)C(=O)N[C@@H](CC(C)C)C(=O)N[C@@H](Cc1ccccc1)C(=O)C(=O)NOCc1ccccc1`, 200 nM; for `CONC(=O)C(=O)[C@H](Cc1ccccc1)NC(=O)[C@H](CC(C)C)NC(=O)[C@H](CC(C)C)NC(=O)OCc1ccccc1`, 200 nM. As for `CC(C)[C@@H](NC(=O)OCc1ccccc1)C(=O)N[C@@H](Cc1ccccc1)C(=O)C(=O)NOCc1ccccc1`, the IC50 in the assay with MOLT-4 [1] came to 600 nM. Still for that read-out and setting: for `CS(=O)(=O)N[C@H](COCc1ccccc1)C(=O)N[C@@H](Cc1ccccc1)C(=O)C(=O)NOCc1ccccc1` the value was 900 nM. What is called inhibition is the drop in the measured response relative to a control, in per cent. The low end stands for a weak effect, the high end for a strong effect. For `CC(C)C[C@H](NC(=O)OCc1ccccc1)C(=O)N[C@@H](Cc1ccccc1)C(=O)C(=O)NOC1CCC(C)CC1` (stereo partly specified), in the assay on MOLT-4 [2], the inhibition at 1 µM worked out at 26%. In the assay on MOLT-4 [1], `CC(C)C[C@H](NC(=O)OCc1ccccc1)C(=O)N[C@@H](Cc1ccccc1)C(=O)C(=O)NOC(C)(C)C` returned an IC50 of 3900 nM.

The molecule `CCCC[C@H](NC(=O)[C@@H](NC(=O)OCc1ccccc1)C(C)C)C(=O)C(=O)NOCc1ccccc1` had an IC50 in the assay on MOLT-4 [1] of 500 nM. With `CONC(=O)C(=O)[C@H](Cc1ccccc1)NC(=O)[C@H](CC(C)C)NC(=O)OCc1ccccc1`, the IC50 with MOLT-4 [1] was found to be 900 nM. Same read-out and setting: as for `CC(C)C[C@H](NC(=O)OCc1ccccc1)C(=O)N[C@@H](Cc1ccccc1)C(=O)C(=O)NOCc1c(F)c(F)c(F)c(F)c1F`, the figure is 2900 nM.
